Data as given in ChEMBL document CHEMBL1806381, “Unprecedented C-2 arylation of indole with diazonium salts: Syntheses of 2,3-disubstituted indoles and their antimicrobial activity” (Bioorg Med Chem Lett, 2011).
Converted amounts (≈) assume the structure as drawn.

Experiments:
[1] = tested on: Staphylococcus aureus; assay: Antimicrobial activity against methicillin-susceptible Staphylococcus aureus ATCC 29213 assessed as growth inhibition after 18 hrs by MTT assay; format: functional; conditions: ATCC 29213, 18 h
Procedure, shortened: (§1)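 Bacterial suspensions were adjusted to about 5×10^5 CFU/mL and treated with compounds in 2-fold serial dilutions. They were incubated for 18 h as ATCC recommends. Viability was read by MTT because the compounds are coloured.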

[2] = tested on: Staphylococcus aureus; assay: Antimicrobial activity against methicillin-resistant Staphylococcus aureus BAA-44 assessed as growth inhibition after 18 hrs by MTT assay; format: functional; conditions: BAA-44, 18 h
Procedure, shortened: (§2)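 Bacterial suspensions adjusted to ~5×10^5 CFU/mL, treated with compounds in 2-fold serial dilutions, incubated per ATCC recommendations for 18 h. Viability read by MTT method, used because the compounds are coloured.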

[3] = tested on: Enterococcus faecalis; assay: Antimicrobial activity against low-level vancomycin-resistant Enterococcus faecalis ATCC 51299 assessed as growth inhibition after 18 hrs by MTT assay; format: functional; conditions: ATCC 51299, 18 h; procedure, shortened: as §2
[4] = tested on: Pseudomonas aeruginosa; assay: Antimicrobial activity against Pseudomonas aeruginosa ATCC 27853 assessed as growth inhibition after 18 hrs by MTT assay; format: functional; conditions: ATCC 27853, 18 h; procedure, shortened: as §1
[5] = tested on: Acinetobacter baumannii; assay: Antimicrobial activity against Acinetobacter baumannii ATCC 15151 assessed as growth inhibition after 18 hrs by MTT assay; format: functional; conditions: ATCC 15151, 18 h; procedure, shortened: as §1
[6] = tested on: Candida albicans; assay: Antimicrobial activity against Candida albicans ATCC 26555 assessed as growth inhibition after 18 hrs by MTT assay; format: functional; conditions: ATCC 26555, 18 h
[7] = Antiproliferative activity against human HeLa cells after 72 hrs by MTT assay; format: cell-based

Compound	MIC [1] [µM]	MIC [2] [µM]	MIC [3] [µM]	MIC [4] [µM]	MIC [5] [µM]	MIC [6] [µM]	GI50 at 72 h [7] [µM]
Clc1ccc(/C=C/c2c[nH]c3ccccc23)cc1	25 (≈ 6.34 µg/mL)	> 100	> 100	> 100	> 100	> 100	64
Fc1cccc2c(Oc3ccc(Cl)cc3)c(-c3ccc(Cl)cc3)[nH]c12	1.6 (≈ 0.596 µg/mL)	1.3 (≈ 0.484 µg/mL)	3.1 (≈ 1.15 µg/mL)	> 100	> 100	> 100	13
Clc1ccc(-c2cc3[nH]c4ccccc4c3cc2-c2ccc(Cl)cc2)cc1	> 100	> 100	> 100	> 100	> 100	> 100	16
O=S(=O)(c1ccc(Cl)cc1)c1c(-c2ccc(Cl)cc2)[nH]c2ccccc12	> 100	> 100	> 100	> 100	> 100	> 100	14
CC1(C)S[C@@H]2[C@H](NC(=O)Cc3ccccc3)C(=O)N2[C@H]1C(=O)O [PENICILLIN G]	23.9 (≈ 7.99 µg/mL)	> 100	11.9 (≈ 3.98 µg/mL)	–	–	–	–
Fc1ccc2[nH]c(-c3ccc(Cl)cc3)c(Oc3ccc(Cl)cc3)c2c1	1.6 (≈ 0.596 µg/mL)	1.6 (≈ 0.596 µg/mL)	6.3 (≈ 2.35 µg/mL)	> 100	> 100	> 100	13
Clc1ccc(/N=N/c2c(-c3ccc(Br)cc3)[nH]c3ccccc23)cc1	6.3 (≈ 2.59 µg/mL)	6.3 (≈ 2.59 µg/mL)	6.3 (≈ 2.59 µg/mL)	> 100	> 100	> 100	13
COc1ccc(/N=N/c2c(-c3ccc(OC)cc3)[nH]c3ccccc23)cc1	3.1 (≈ 1.11 µg/mL)	50 (≈ 17.9 µg/mL)	> 100	> 100	> 100	> 100	23
CN[C@H](CC(C)C)C(=O)N[C@H]1C(=O)N[C@@H](CC(N)=O)C(=O)N[C@H]2C(=O)N[C@H]3C(=O)N[C@H](C(=O)N[C@H](C(=O)O)c4cc(O)cc(O)c4-c4cc3ccc4O)[C@H](O)c3ccc(c(Cl)c3)Oc3cc2cc(c3O[C@@H]2O[C@H](CO)[C@@H](O)[C@H](O)[C@H]2O[C@H]2C[C@](C)(N)[C@H](O)[C@H](C)O2)Oc2ccc(cc2Cl)[C@H]1O [VANCOMYCIN]	2.8 (≈ 4.06 µg/mL)	2.8 (≈ 4.06 µg/mL)	86.3 (≈ 125 µg/mL)	–	–	–	–
Clc1ccc(Oc2c(-c3ccc(Cl)cc3)[nH]c3ccc(Br)cc23)cc1	3.1 (≈ 1.34 µg/mL)	3.1 (≈ 1.34 µg/mL)	12.5 (≈ 5.41 µg/mL)	> 100	> 100	> 100	3
Clc1ccc(Sc2c(-c3ccc(Cl)cc3)[nH]c3ccc(Cl)cc23)cc1	1.6 (≈ 0.648 µg/mL)	1.3 (≈ 0.526 µg/mL)	6.3 (≈ 2.55 µg/mL)	> 100	> 100	> 100	8
Clc1ccc(Oc2c(-c3ccc(Cl)cc3)[nH]c3ccc(Cl)cc23)cc1	1.6 (≈ 0.622 µg/mL)	0.6 (≈ 0.233 µg/mL)	12.5 (≈ 4.86 µg/mL)	> 100	> 100	> 100	8
Brc1ccc(/N=N/c2c[nH]c3ccccc23)cc1	6.3 (≈ 1.89 µg/mL)	6.3 (≈ 1.89 µg/mL)	12.5 (≈ 3.75 µg/mL)	> 100	> 100	25 (≈ 7.5 µg/mL)	49
Clc1ccc(-c2cc3ccccc3[nH]2)cc1	> 100	> 100	> 100	> 100	> 100	> 100	> 100
Clc1ccc(/C=C/c2[nH]c3ccccc3c2/C=C/c2ccc(Cl)cc2)cc1	> 100	> 100	> 100	> 100	> 100	> 100	69
COc1ccc2[nH]c(-c3ccc(Cl)cc3)c(Oc3ccc(Cl)cc3)c2c1	12.5 (≈ 4.8 µg/mL)	6.3 (≈ 2.42 µg/mL)	25 (≈ 9.61 µg/mL)	> 100	> 100	> 100	24
Clc1ccc(Sc2c(-c3ccc(Cl)cc3)[nH]c3ccccc23)cc1	1.6 (≈ 0.592 µg/mL)	3.1 (≈ 1.15 µg/mL)	3.1 (≈ 1.15 µg/mL)	> 100	> 100	> 100	6
Clc1ccc(/N=N/c2c[nH]c3ccccc23)cc1	12.5 (≈ 3.2 µg/mL)	12.5 (≈ 3.2 µg/mL)	25 (≈ 6.39 µg/mL)	> 100	> 100	12.5 (≈ 3.2 µg/mL)	23
Clc1ccc(Oc2c(-c3ccc(Cl)cc3)[nH]c3ccccc23)cc1	1.6 (≈ 0.567 µg/mL)	3.1 (≈ 1.1 µg/mL)	12.5 (≈ 4.43 µg/mL)	> 100	> 100	> 100	9
Brc1ccc(/N=N/c2c(-c3ccc(Br)cc3)[nH]c3ccccc23)cc1	6.3 (≈ 2.87 µg/mL)	12.5 (≈ 5.69 µg/mL)	6.3 (≈ 2.87 µg/mL)	> 100	> 100	> 100	9
O=C(c1ccc(Cl)cc1)c1c(-c2ccc(Cl)cc2)[nH]c2ccccc12	> 100	> 100	> 100	> 100	> 100	> 100	19
Clc1ccc(Sc2c(-c3ccc(Br)cc3)[nH]c3ccccc23)cc1	1.6 (≈ 0.664 µg/mL)	3.1 (≈ 1.29 µg/mL)	3.1 (≈ 1.29 µg/mL)	> 100	> 100	> 100	12
